Compounds with a hit are over-represented: about 3.7% of the library has one in this group of screens.
bCat nuc transl – modulators of beta-catenin nuclear translocation, primary screen, imaging, HeLa cells, immunofluorescence, high-content; nuclear translocation activity, % at 5 µM; 0.3% of 190,000 active;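 active = nuclear translocation activity above 50% at 5 µM, with a well cell count of 50 or more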;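 note: per-cell ratio of nuclear to cytoplasmic median beta-catenin stain intensity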
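Signal – beta-catenin immunofluorescence imaging with DAPI · Test system – human HeLa cell line · Dosing – 5 µM primary single dose, 0.1% DMSO, 0.02–20 µM confirmation series · Measure – % activation, nuclear-to-cytoplasmic median beta-catenin signal ratio per cell · Incubation – 24 h compound exposure at 37°C, 5% CO2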
MT stabilizer – microtubule stabilizers in HeLa cells, primary screen, imaging, high-content imaging | AID 2205, 2009 | 0.83% of 200,000 active | % tubulin-high responders, % at 10 µM | HeLa tubulin immunostaining HCS, 24 h; share of cells brighter than vehicle mean+2SD;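 active = plate Z-score above 3 for both tubulin-high and condensed-nucleus cell shares, with cell loss under 80%, at 10 µM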;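 note: anti alpha tubulin signal scored within the nucleus-defined area of each cell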
KCC2 mod – KCC2 cotransporter modulators, thallium flux, primary screen, cell-based, HEK293 KCC2, FluoZin-2 fluorescence, MLSMR. B-score of Tl+ flux slope (higher = more flux/activation; lower = inhibition) at 10 µM. AID 1456, 2008. 2.2% of 190,000 active. KCC2 cells, thallium flux FluoZin-2 fluorescence;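 active = thallium flux slope and its plate-corrected score both differing from the plate sample mean at a set confidence after two filtering rounds, in either direction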;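 note: slope of fluorescence scaled to starting intensity during 10 to 20 s after thallium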
Redox H2O2 prof – compounds producing H2O2 with reducing agent – biochemical, NIH compound library profiling, artefact control for MLSCN library redox annotation, primary screen. DTT-dependent redox cycling H2O2, phenol red/HRP absorbance; 100% = 100 µM peroxide control, 0% = buffer. activation, % at 10 µM. 0.03% of 200,000 active. AID 878, 2007;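 active = activation of at least 50% relative to the plate's high and low controls in the primary single-dose screen; inactive = activation below 50%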;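 note: compound incubated with DTT at 0.8 mM final as the reducing agent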
ROMK primary – ROMK potassium channel modulators, primary screen, cell-based, thallium flux, MLSMR library. Tet-inducible ROMK, thallium flux fluorescence; actives lie on both sides. B-score at 10 µM. ATP-sensitive inward rectifier potassium channel 1 (Homo sapiens), P48048. AID 1918, 2009. 2% of 130,000 active;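 active = signal ratio slope over the read window, or its plate-corrected B-score, at least 3 SD from the plate mean, either direction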;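 note: B-score of the F/F0 ratio slope over 7 to 12 s after thallium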
Target sequence (P48048 whole entry, looked up): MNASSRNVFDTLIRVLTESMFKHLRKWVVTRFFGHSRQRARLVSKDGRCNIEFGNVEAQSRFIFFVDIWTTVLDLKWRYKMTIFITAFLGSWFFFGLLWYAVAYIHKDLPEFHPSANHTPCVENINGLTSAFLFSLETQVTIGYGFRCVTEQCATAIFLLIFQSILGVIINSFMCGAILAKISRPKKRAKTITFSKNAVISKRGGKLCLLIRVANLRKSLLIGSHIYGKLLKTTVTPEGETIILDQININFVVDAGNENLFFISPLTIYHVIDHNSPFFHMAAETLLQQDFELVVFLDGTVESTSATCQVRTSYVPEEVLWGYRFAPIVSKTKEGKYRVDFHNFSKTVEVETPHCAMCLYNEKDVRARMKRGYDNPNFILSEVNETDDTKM
A number is an active result; n = inactive; x = no result shown.

SMILES	bCat nuc transl	MT stabilizer	KCC2 mod	Redox H2O2 prof	ROMK primary
COc1ccc(/C=N/n2c(SC)nnc2-c2ccccc2)cc1C	n	27.3	n	n	x
O=C(COC(=O)c1ccc(NS(=O)(=O)c2cccs2)cc1)NCc1ccco1	110.8	x	n	x	x
CCOC(=O)c1c(NC(=O)CSc2ncccn2)sc2c1CCN(Cc1ccccc1)C2	n	n	n	n	n
Cc1cccc(C(=O)N[C@H](C(=O)Nc2ccc(C)c(S(=O)(=O)N(C)C)c2)C(C)C)c1	n	n	n	n	n
COc1ccc(Cl)cc1S(=O)(=O)n1cnc2ccccc21	n	26.4	n	n	n
Cc1c(C)n(CC(O)CN2CCCCCC2)c2ccccc12 (configuration not stated)	n	n	n	n	-2.06
Cc1cc(C(=O)NNC(=O)Nc2ccc(Cl)cc2)no1	n	x	n	x	n
NC(=O)c1ccc(N2CCCCC2)c(N2C(=O)C3C4C=CC(C4)C3C2=O)c1 (configuration not stated)	n	n	x	n	n
O=C(Cn1nc(-c2ccccc2)c2ccccc2c1=O)Nc1ccc(F)cc1	n	x	n	x	x
Cc1ccc(C(C)C)c(OCC(O)CN2CCN(CCO)CC2)c1 (configuration not stated)	n	n	n	n	x
CCOC(=O)c1sc2ncnc(NCc3ccco3)c2c1C	x	n	128	n	n
O=C(Nc1nnc(-c2cccs2)o1)c1ccc(S(=O)(=O)N2CCOCC2)cc1	n	n	n	n	n
CCNc1nc(NC(C)C)nc(N(C#N)C(C)C(=O)N(CC)CC)n1 (configuration not stated)	n	x	n	x	x
Cc1c(Cc2ccc3c(c2)OCO3)sc(NC(=O)C(C)(C)C)c1C#N	n	21.7	n	n	x
CCOc1ccc(C(=O)NCC(=O)OCC(=O)N2CCCCC2)cc1	n	n	n	n	0.95
COc1ccccc1-n1ccnc1SCC(=O)NC1CCCC1	x	n	n	n	n
O=C(/C=C/c1ccccc1)NC(=S)NNC(=O)c1ccco1	n	n	6.39	n	n
O=C(Nc1cnn(C23CC4CC(CC(C4)C2)C3)c1)c1cc(-c2ccccc2)on1	x	n	n	n	n
O=C(NC(=S)N1CCN(c2ccc(Cl)cc2[N+](=O)[O-])CC1)c1ccco1	n	n	17	n	x
COc1ccccc1/C=C/C(=O)NC(=S)N(C)C1CCCCC1	x	n	9.8	n	x
CCCOC(=O)c1[nH]c2c(c1C)C(=O)CC(c1ccc(OC)c(OC)c1)C2 (configuration not stated)	n	n	n	n	n
CC1(C)Cc2c(sc3[nH]c(=S)n(Cc4ccco4)c(=O)c23)CO1	n	n	9	n	n
Cc1cccc(OCC(=O)Nc2ccccc2N2CCCCC2)c1	n	n	x	n	n
COc1cccc(NC(=O)CSc2nc3ccsc3c(=O)n2-c2ccc(C(=O)O)cc2)c1	n	n	n	n	n
O=[N+]([O-])c1cccc(-c2noc(COc3ccccc3)n2)c1	n	n	n	n	n
SMILES	bCat nuc transl	MT stabilizer	KCC2 mod	Redox H2O2 prof	ROMK primary
CCCCC1=NN(C(=O)c2ccco2)C(O)(C(F)(F)F)C1 (configuration not stated)	n	15	n	n	n
O=C(O)/C(=C\c1cccc([N+](=O)[O-])c1)c1ccc(S(=O)(=O)N2CCCCC2)s1	n	x	n	x	x
CC1=C(C)CS(=O)N(c2ccc(S(N)(=O)=O)cc2)C1 (configuration not stated)	n	n	n	n	x
CCN(CC)c1ccc(/C=N/NC(=O)c2ccc(Br)o2)cc1	x	33.5	n	n	n
COc1ccc(S(=O)(=O)Nc2ccccc2-c2nnn(CC(=O)Nc3ccccc3OC)n2)cc1	n	14	n	n	n
O=C(O)c1ccc(NC2CC(=O)N(Cc3ccccc3)C2=O)cc1 (configuration not stated)	n	n	n	n	n
O=c1c2cccnc2[nH]c(=S)n1CCCN1CCN(c2ccc(F)cc2)CC1	n	n	6	n	n
O=C(CSCc1ccccc1)N=Nc1c(O)[nH]c2ccccc12	n	n	8.6	n	n
Cc1ccc(C(=O)CSc2nnc(-c3cccnc3)n2N)cc1	n	30.2	n	n	x
COc1ccc(OC)c(/C=N/Nc2nncn2/N=C/c2cc(OC)ccc2OC)c1	x	32	n	n	n

Screening results (PubChem BioAssay)
